For the experiment, the target named is T1, Adrenergic receptor alpha-1 (Rattus norvegicus, UniProt P15823+P23944+P43140).
T1 sequence (P15823 whole entry): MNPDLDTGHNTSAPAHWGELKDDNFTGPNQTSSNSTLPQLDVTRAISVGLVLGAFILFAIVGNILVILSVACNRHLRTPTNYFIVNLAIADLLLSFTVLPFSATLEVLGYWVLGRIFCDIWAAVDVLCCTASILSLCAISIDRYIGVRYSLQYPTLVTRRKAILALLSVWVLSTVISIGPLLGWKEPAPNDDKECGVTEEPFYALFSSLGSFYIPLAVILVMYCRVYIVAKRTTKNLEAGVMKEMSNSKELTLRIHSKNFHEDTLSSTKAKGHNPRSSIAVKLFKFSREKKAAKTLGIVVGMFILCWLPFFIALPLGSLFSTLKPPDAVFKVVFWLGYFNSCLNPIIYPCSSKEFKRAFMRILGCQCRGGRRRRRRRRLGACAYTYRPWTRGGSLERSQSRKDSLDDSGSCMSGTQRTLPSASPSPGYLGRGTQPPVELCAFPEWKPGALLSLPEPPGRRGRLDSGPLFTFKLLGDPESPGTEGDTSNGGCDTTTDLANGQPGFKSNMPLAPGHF
T1 sequence (P23944 whole entry): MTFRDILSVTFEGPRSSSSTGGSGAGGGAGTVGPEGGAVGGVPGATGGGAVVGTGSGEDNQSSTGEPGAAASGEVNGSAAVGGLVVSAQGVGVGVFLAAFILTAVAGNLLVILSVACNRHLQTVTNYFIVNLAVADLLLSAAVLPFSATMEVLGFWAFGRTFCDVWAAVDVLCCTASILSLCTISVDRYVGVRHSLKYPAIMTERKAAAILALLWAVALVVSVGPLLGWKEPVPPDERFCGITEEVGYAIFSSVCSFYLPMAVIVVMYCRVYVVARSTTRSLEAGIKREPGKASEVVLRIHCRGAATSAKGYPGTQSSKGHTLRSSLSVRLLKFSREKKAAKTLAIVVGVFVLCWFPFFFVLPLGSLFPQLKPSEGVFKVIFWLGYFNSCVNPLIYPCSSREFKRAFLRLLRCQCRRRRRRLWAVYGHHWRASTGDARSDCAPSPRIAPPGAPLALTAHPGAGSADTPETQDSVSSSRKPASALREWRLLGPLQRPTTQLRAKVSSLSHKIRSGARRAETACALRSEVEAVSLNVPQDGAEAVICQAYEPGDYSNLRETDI
T1 sequence (P43140 whole entry): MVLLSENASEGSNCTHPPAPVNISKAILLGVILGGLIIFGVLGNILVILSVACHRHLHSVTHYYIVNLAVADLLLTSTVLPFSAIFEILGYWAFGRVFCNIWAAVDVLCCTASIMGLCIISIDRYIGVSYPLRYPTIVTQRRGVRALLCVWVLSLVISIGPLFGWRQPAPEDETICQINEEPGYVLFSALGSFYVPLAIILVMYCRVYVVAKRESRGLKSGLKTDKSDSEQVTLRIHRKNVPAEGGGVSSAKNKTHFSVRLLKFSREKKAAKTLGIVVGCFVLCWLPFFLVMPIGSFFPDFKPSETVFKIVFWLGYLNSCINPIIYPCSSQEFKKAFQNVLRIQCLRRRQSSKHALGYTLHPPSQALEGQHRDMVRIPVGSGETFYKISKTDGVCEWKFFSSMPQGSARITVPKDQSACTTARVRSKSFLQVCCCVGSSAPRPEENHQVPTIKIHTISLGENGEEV
The experiment in a line: Compound was tested for its inhibitory effect on the binding profile in Alpha-1 adrenergic receptor using [3H]prazosin in rat brain. Type of experiment: tissue-based. Summed up:
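Rat brain receptor binding with the stated radioligands. IC50 obtained by nonlinear regression from four to five concentrations. [3H]flupenthixol and [3H]N-propylnorapomorphine values come from four independent determinations each, and the [3H]haloperidol value from two experiments. Remaining ligands were determined once.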

Structures are written as SMILES.

With `O=c1ccoc2cc(OCCCN3CCN(c4ccccn4)CC3)ccc12`, the IC50 (in general, the midpoint of a concentration-inhibition curve) stood at 170 nM. In other words, the sub-micromolar range.

The values above are taken from ChEMBL document CHEMBL1125728, “Dopamine autoreceptor agonists as potential antipsychotics. 2. (Aminoalkoxy)-4H-1-benzopyran-4-ones” (J Med Chem, 1991).
